Source: ChEMBL document CHEMBL1138316, “Design, synthesis, and melatoninergic activity of new azido- and isothiocyanato-substituted indoles” (J Med Chem, 2007)
The source made the active and inactive calls. The calls are words filed in the database; no cut-off is given here.

What was measured:
Format in all cases: functional
[1] = organism: Xenopus laevis; test: Agonist activity at melatonin receptor in Xenopus laevis melanophores assessed as effect on pigment granule distribution at 100 uM relative to melatonin
Procedure, shortened: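 In Xenopus laevis melanophores, maximal agonist action at 100 µM was expressed as a percentage of the response to 1 nM melatonin. Data come from triplicate experiments.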

[2] = Antagonist activity at melatonin receptor in Xenopus laevis melanophores assessed as reduction of melatonin-induced pigment aggregation
Procedure, shortened: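 Antagonism of the melatonin response in Xenopus laevis melanophores was reported as pIC50. Values are the mean ± SEM of triplicate experiments.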

[3] = organism: Xenopus laevis; test: Agonist activity at melatonin receptor in Xenopus laevis melanophores assessed as effect on pigment granule distribution at 100 uM
Procedure, shortened: (§1)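 Agonist response in Xenopus laevis melanophores was tested up to a highest concentration of 100 µM and reported as pEC50. Values are the mean ± SEM of triplicate experiments.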

[4] = Agonist activity at melatonin receptor in Xenopus laevis melanophores assessed as effect on pigment granule distribution; procedure, shortened: as §1

| Activity [1] [%] | Log IC50 [2] | Activity [3] | Log EC50 [4] | SMILES |
| --- | --- | --- | --- | --- |
| 41 | -4.47 |  |  | COc1ccc2[nH]c(CCCN=C=S)cc2c1 |
|  | -4.15 | inactive |  | COc1ccc2[nH]c(CCCN=[N+]=[N-])cc2c1 |
|  | -4.81 | inactive |  | COc1ccc2c(ccn2CCCN=[N+]=[N-])c1 |
|  | -4.82 | inactive |  | [N-]=[N+]=NCCCn1ccc2ccccc21 |
|  | -4.91 | inactive |  | COc1ccc2c(ccn2CCCN=C=S)c1 |
| 28 | -4.04 |  |  | S=C=NCCCn1ccc2ccccc21 |

More lines, now with the values behind:

| SMILES | Activity [1] [%] | Log IC50 [2] | Activity [3] | Log EC50 [4] |
| --- | --- | --- | --- | --- |
| COc1ccc2[nH]cc(CCNC(C)=O)c2c1 [MELATONIN] |  |  |  | -10.07 |
| S=C=NCCCc1cc2ccccc2[nH]1 | 38 | -4.35 |  |  |
| CC(=O)NCCc1c(Cc2ccccc2)[nH]c2ccccc12 [LUZINDOLE] |  | -5.61 | inactive |  |
| COc1ccc2[nH]cc(CCCN=C=S)c2c1 |  | -4.49 | inactive |  |
| COc1ccc2[nH]cc(CCCN=[N+]=[N-])c2c1 |  | -5.03 | inactive |  |
| [N-]=[N+]=NCCCc1cc2ccccc2[nH]1 |  | -4.72 | inactive |  |
| S=C=NCCCc1c[nH]c2ccccc12 | 31 | -3.92 |  |  |
| COc1ccc2[nH]cc(CCN=C=S)c2c1 |  | -5.47 | inactive |  |
| COc1ccc2[nH]cc(CCN=[N+]=[N-])c2c1 |  | -5.09 | inactive |  |
| [N-]=[N+]=NCCCc1c[nH]c2ccccc12 |  | -4.79 | inactive |  |
